This is an account of results in ChEMBL document CHEMBL1143359, “Synthesis and in vitro anti-proliferative activity of beta-elemene monosubstituted derivatives in HeLa cells mediated through arrest of cell cycle at the G1 phase” (Bioorg Med Chem, 2009).

Holding throughout (type): functional, cell-based
Experiment [1] relates to HeLa. Put plainly: Antiproliferative activity against human HeLa cells after 24 hrs by WST-1 assay. A digest of the protocol: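 HeLa cells grown in RPMI 1640 with 10% inactivated FBS, penicillin, streptomycin and L-glutamine at 37 °C under 5% CO2. They were trypsinized, seeded at 5 × 10³ cells/well, and left 12 h. Compounds were added at five concentrations for 24 h. WST-1 was added and absorbance read at 450 nm. IC50 was calculated from absorbance.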
In general terms: Formazan colour is commonly taken as a measure of viable cells.

Experiment [2] deals with HeLa. Put plainly: Cell cycle arrest in human HeLa cells assessed as increase in G1 phase cells after 24 hrs by flow cytometry using propidium iodide staining. A digest of the protocol:
(§1)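 After 24 h drug exposure at 37 °C, HeLa cells were trypsinized. About 1 × 10⁶ cells were washed twice in cold PBS and fixed overnight in chilled 75% methanol at −20 °C. DNA content was measured by propidium iodide flow cytometry, and the percentage of cells in each cycle phase was calculated. Untreated cultures served as controls.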
For orientation: Flow cytometry measures light scatter and fluorescence of single cells or particles in a stream.

For experiment [3], the system named is HeLa. Put plainly: Decrease in CyclinD1 protein expression in human HeLa cells after 24 hrs by Western blotting. A digest of the protocol:
(§2)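 HeLa cells were treated 24 h, trypsinized, washed in ice-cold PBS and lysed on ice in RIPA with PMSF. Lysates were clarified at 12,000 rpm, 4 °C, 15 min, and protein was measured by Bradford. Extracts ran on 12% SDS–PAGE onto PVDF, with milk/Tween blocking for 2 h. Rabbit anti-cyclin D1 and anti-Rb (1:100) and biotinylated anti-rabbit (1:400) were each applied 1 h at 37 °C, with ABC detection. β-actin was the loading control.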
A general note: Immunoblotting shows a protein as a band on a membrane.

Experiment [4] relates to HeLa. Put plainly: Decrease in Rb protein expression in human HeLa cells after 24 hrs by Western blotting. A digest of the protocol:
as §2

For experiment [5], the system named is HeLa. Put plainly: Decrease in Rb phosphorylation in human HeLa cells after 24 hrs by Western blotting. A digest of the protocol: as §2
Experiment [6] relates to HeLa. Put plainly: Cell cycle arrest in human HeLa cells assessed as decrease in S phase cells after 24 hrs by flow cytometry using propidium iodide staining. Put shortly:
as §1

In experiment [7] the test system is HeLa. Put plainly: Cell cycle arrest in human HeLa cells assessed as decrease in G2-M phase cells after 24 hrs by flow cytometry using propidium iodide staining. Put shortly: as §1

Molecules are shown by their SMILES. pIC50: −log10 of the molar value. The source made the active and inactive calls. No cut-off for these calls is given here.

`C=C[C@]1(C)CC[C@@H](C(=C)CNC2CCCC2)C[C@H]1C(=C)C`: the pIC50 – broadly, −log10 of the IC50, conventionally taken in molar units – in the experiment with HeLa [1] is 6.28. Besides, the outcome with HeLa [2] was Active.

On to `C=C[C@]1(C)CC[C@@H](C(=C)CNC(C)(C)C)C[C@H]1C(=C)C`, for which, in the experiment on HeLa [1], the negative logarithm of the IC50 (pIC50) was 4.60. Besides, in the experiment on HeLa [2], the result was Active.

For the compound `C=C[C@]1(C)CC[C@@H](C(=C)COC)C[C@H]1C(=C)C`, the pIC50 with HeLa [1] is 3.67. In addition, the outcome in the experiment with HeLa [2] was Active.

In the experiment on HeLa [1], `C=C[C@]1(C)CC[C@@H](C(=C)CNC(C)C)C[C@H]1C(=C)C` had a pIC50 of 7.40. The outcome in the experiment on HeLa [2] was Active.

`C=C[C@]1(C)CC[C@@H](C(=C)COCCCC)C[C@H]1C(=C)C`: in the experiment with HeLa [1], the pIC50 was 3.58. Further, in the experiment with HeLa [2], the outcome was Active.

`C=C[C@]1(C)CC[C@@H](C(=C)CNC2CCCCC2)C[C@H]1C(=C)C` had a pIC50 in the experiment with HeLa [1] of 5.47. Also, the outcome in the experiment on HeLa [2] was Active.

Regarding `C=C[C@]1(C)CC[C@@H](C(=C)Cn2ccnc2)C[C@H]1C(=C)C`, in the experiment with HeLa [1], the negative-log IC50 (pIC50) was 4.80. Moreover, in the experiment on HeLa [2], the result was Active.

Compound `C=C[C@]1(C)CC[C@@H](C(=C)COCCOC)C[C@H]1C(=C)C` showed a negative logarithm of the IC50 (pIC50) in the experiment with HeLa [1] of 3.62. Also, the result with HeLa [2] was Active.

In turn, `C=C[C@]1(C)CC[C@@H](C(=C)CNC2CCCCCCC2)C[C@H]1C(=C)C` had a pIC50 in the experiment on HeLa [1] of 5.23. Moreover, the outcome with HeLa [2] was Active.

Compound `C=C[C@]1(C)CC[C@@H](C(=C)C)C[C@H]1C(=C)C` gave a pIC50 with HeLa [1] of 3.63. In addition, the result with HeLa [2] was Active.

Consider `C=C[C@]1(C)CC[C@@H](C(=C)COCC)C[C@H]1C(=C)C`, for which the pIC50 in the experiment with HeLa [1] was 3.98. Besides, the result in the experiment on HeLa [2] was Active.

`C=C[C@]1(C)CC[C@@H](C(=C)CNCCCC)C[C@H]1C(=C)C` showed a pIC50 in the experiment with HeLa [1] of 4.97. Moreover, the result in the experiment on HeLa [2], in the experiment on HeLa [3], in the experiment on HeLa [5], in the experiment with HeLa [6] and in the experiment with HeLa [7] was Active. The outcome in the experiment on HeLa [4] was inactive.

Compound `C=C[C@]1(C)CC[C@@H](C(=C)CN(CC)CC)C[C@H]1C(=C)C` gave a pIC50 in the experiment on HeLa [1] of 4.84. Further, in the experiment on HeLa [2], the outcome was Active.
